# Screens deposited in PubChem by The Scripps Research Institute Molecular Screening Center.
# TAAR1 agonist – agonists of human TAAR1. Q96RJ0. CHO RD-HGA16 TAAR1, Fluo-8 calcium fluorescence; vehicle wells 0%, saturating PEA agonist 100%. activation, % at 3 µM. hit rate 0.99% among 360,000. AID 624467;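 active = activation above the mean activation of all test compounds in the run plus 3 SD, cut at about 38% in these data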
# Target sequence (Q96RJ0 whole entry, looked up): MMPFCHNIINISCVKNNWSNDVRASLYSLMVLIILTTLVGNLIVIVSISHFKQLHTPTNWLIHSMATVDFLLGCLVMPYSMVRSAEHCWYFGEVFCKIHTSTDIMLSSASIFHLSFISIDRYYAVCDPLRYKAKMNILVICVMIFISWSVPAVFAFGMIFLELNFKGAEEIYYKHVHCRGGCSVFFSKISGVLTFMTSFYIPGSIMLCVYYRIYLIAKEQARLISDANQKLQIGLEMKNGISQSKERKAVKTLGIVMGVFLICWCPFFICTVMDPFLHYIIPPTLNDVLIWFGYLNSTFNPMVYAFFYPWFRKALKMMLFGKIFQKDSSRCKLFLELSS
#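 System: CHO-derived RD-HGA16 cells with stable Gα16 and human TAAR1 / Times: 17-24 h plating, Fluo-8 75 min 37 °C, 30 min RT / Technique: calcium-sensitive Fluo-8 signal, excitation 470-495, emission 515-575 nm / Measure: % activation relative to PEA EC100 response / Benchmarks: DMSO and PEA EC100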
# TAAR1 antagonist – antagonists of human TAAR1. Q96RJ0. CHO RD-HGA16 TAAR1, Fluo-8 calcium fluorescence, antagonist. inhibition, % at 3 µM. hit rate 1.5% among 360,000. AID 624466;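 active = inhibition above a per-plate cutoff, the mean inhibition of test compounds on that plate plus 3 SD, cut at about 49% in these data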;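 also: 0% = DMSO plus EC80 beta-PEA response and 100% = DMSO alone without agonist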
#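 test system = CHO RD-HGA16 cells bearing hTAAR1 | replication = singlicate | controls = DMSO-only wells and EC80 β-PEA-stimulated wells | reagent = EC80 β-phenethylamine stimulus | read-out basis = percent inhibition of PEA-evoked calcium signal, max/basal emission ratio | schedule = seeding 17-24 h prior, 75-min 37 °C, 30-min RT dye loading | signal = kinetic Fluo-8 calcium fluorescence measurement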
# OX1R antag-1 – antagonists of human orexin 1 receptor. CHO/OX1R cells, Fluo-8 calcium fluorescence, orexin A. inhibition, % at 5 µM. hit rate 0.43% among 330,000. AID 434989;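 active = inhibition above its plate's threshold, mean inhibition of all tested compounds on the plate plus 3 SD, cut at about 37% in these data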;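 also: 0% = orexin A challenge wells and 100% = SB-334867-A antagonist wells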
# GPR7 antagonist – blocks human GPR7 receptor signaling. inhibition, % at 4.4 µM. P48145. hit rate 1.1% among 290,000. AID 1861. GPR7-expressing cells, fluorescence antagonist assay; in the data active = inhibition above about 16%, passing the limit was not always enough;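 also: cells stimulated with the agonist NPW; 0% = agonist with vehicle and 100% = vehicle without agonist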
# CHO parental Ca – counter-screen for OX1R antagonists: effect in parental CHO cells | parental CHO-K1, ATP-induced calcium, Fluo-8 fluorescence | hit rate 0.63% among 330,000 | inhibition, % at 5.6 µM | AID 463079;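 active = inhibition above that plate's mean sample inhibition plus 3 SD, cut at about 26% in these data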;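 also: 0% = ATP-challenged DMSO wells and 100% = DMSO wells without ATP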
#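 material = parental CHO cells | also added = ATP as calcium-mobilizing challenge | dosing = single point at 5.6 µM | detection = intracellular calcium via Fluo-8 no-wash fluorescent dye | read-out = % inhibition | benchmarks = low control ATP plus DMSO, high control DMSO only | repeats = one well per compound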
# OX1R antag-2 – antagonists of human orexin 1 receptor (OX1R) | O43613 | OX1R-expressing cells, FRET antagonist read-out | inhibition, % at 6.6 µM | hit rate 1.8% among 330,000 | AID 485270; in the data active = inhibition mostly above about 38%, no sharp cut-off; inactive = mostly below about 40%;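 also: 0% = agonist challenge alone and 100% = reference antagonist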
# * hit, by the source's call; . = not tested or not shown. This is a sample that favours compounds with a hit; in the whole collection about 4.6% have one here.
SMILES,TAAR1 agonist,TAAR1 antagonist,OX1R antag-1,GPR7 antagonist,CHO parental Ca,OX1R antag-2
CC(C)OCC(O)CN1CCN(CCN2C(=O)c3cccc4cccc(c34)C2=O)CC1 (stereo unspecified),1,-8,-30,-2,-8,41*
Cc1cc(C)cc(N(CC(=O)NCc2ccc(F)cc2)C(=O)c2snc(C(N)=O)c2N)c1,41*,17,-23,2,-15,9
CCOC(=O)c1c(C)[nH]c(C(=O)COc2ccc3ccc(=O)oc3c2)c1C,4,17,-8,.,-21,1
CSc1ccc(CN(C)C(=O)C(c2ccccc2)c2ccccc2)cc1,0,7,1,-6,-31,-6
CC(C)(C)c1cc(C(=O)NNc2cc(C(F)(F)F)ccc2Cl)n(Cc2ccccc2)n1,9,34,4,-10,-7,45*
Cc1[nH]c2ccccc2c1/C=N/NC(=O)c1cc(-c2ccccc2)n[nH]1,15,61*,30,3,7,70*
CN(C(=O)COC(=O)c1cc([N+](=O)[O-])ccc1Cl)c1ccccc1,5,-18,-12,-9,-20,66*
Cc1ccc(Cc2c(-c3cccc(Br)c3)nc3c4ccccc4ccn23)cc1,1,-19,.,.,.,.
COc1cccc(NC(=O)C(C)OC(=O)CCCNC(=O)c2ccc(Cl)cc2)c1 (stereo unspecified),5,-19,-7,13,1,8
COc1ccc(S(=O)(=O)N2CCN(C(=O)c3cc(-c4ccc(Br)cc4)n[nH]3)CC2)cc1OC,10,62*,24,-6,23,15
COc1ccccc1N1CCN(C(=O)c2cccc(S(=O)(=O)Nc3ccccc3F)c2)CC1,18,54*,7,.,-13,1
O=C(CSc1nc2ccccc2s1)N1c2ccccc2Sc2ccc(Cl)cc21,3,1,-4,1,5,45*
COc1ccc(C(=O)C(=O)N2CCN(c3ccc(C)cc3)CC2)cc1OC,0,-22,.,.,.,.
Cc1cccc(C)c1OCC(=O)NC1CC1,3,-20,3,-1,-11,31
O=C(CSc1nccn1-c1ccc(F)cc1)Nc1ccc2c(c1)OCO2,0,-2,-10,7,-11,35
O=C(Nc1ccc(F)cc1)C1CCCN1S(=O)(=O)c1cccc2nsnc12 (stereo unspecified),0,-11,25,0,-2,75*
COC(=O)C1=C(C)N(Cc2ccc(C(F)(F)F)cc2)C(=NCc2ccccc2C(F)(F)F)NC1c1ccc(F)cc1 (stereo unspecified),8,45,.,.,.,.
COc1ccc(-c2cc(-c3nnc(COC(=O)C4CC4)o3)c3ccccc3n2)cc1OC,9,52*,-13,-8,-2,19
Cn1c(Cl)nc2ccccc21,6,4,2,-12,-8,8
COc1cccc(Nc2nnc(SCC(=O)Nc3sccc3C(N)=O)s2)c1,12,68*,15,12,1,63
O=C(Nc1cccc(C(F)(F)F)c1)C1Cc2c(-c3ccccc3)ccnc2O1 (stereo unspecified),1,9,.,.,.,.
O=C(O)Cc1sc(NC2CCCCC2)nc1-c1ccc(Cl)cc1,1,-14,16,19,33*,6
NN1C(=O)/C(=C2/Sc3ccccc3N2CCCS(=O)(=O)O)SC1=S,1,-7,2,14,9,38*
COC(=O)C(C(=O)OC)c1ccccc1NC(=O)OCc1ccccc1,0,1,.,.,.,.
Cc1ccc(CN(c2ccc(C(=O)NCc3ccccn3)cc2)S(C)(=O)=O)cc1,38*,17,-6,5,-7,20
COc1ccc(CCNC(=O)c2ccc(CNS(=O)(=O)c3ccc(C(C)(C)C)cc3)cc2)cc1OC,15,56*,4,-2,-5,26
O=C(CCN1C(=O)c2ccc([N+](=O)[O-])cc2C1=O)Nc1nccs1,2,2,-14,-10,3,72*
CN1CCCCC(NC(=O)c2ccccn2)C1=O (stereo unspecified),0,0,.,.,.,.
Cc1cccc(C)c1NC(=O)C1c2ccccc2OCC(=O)N1Cc1ccc2c(c1)OCO2 (stereo unspecified),-1,0,.,.,.,.
Cc1ccc(NC(=O)c2ccc(C)cc2)cc1,3,-7,-2,.,-12,31
